According to ChEMBL document CHEMBL3817728, “Synthesis, Evaluation, and Mechanism Study of Novel Indole-Chalcone Derivatives Exerting Effective Antitumor Activity Through Microtubule Destabilization in Vitro and in Vivo” (J Med Chem, 2016):

How the values were obtained:
HCT-8 = assay: Resistance index, ratio of IC50 for human HCT8/VCT cells to IC50 for human HCT8 cells; format: functional
A549 [1] = assay: Disruption of mitochondrial membrane potential in human A549 cells assessed as green fluorescence intensity at 1 nM after 24 hrs by JC1 staining-based flow cytometric method (reference value: 0.02%); format: functional
A549 [2] = assay: Induction of apoptosis in human A549 cells assessed as early apoptotic cells at 1 nM after 48 hrs by annexin V-FITC/propidium iodide staining-based flow cytometric method (reference value: 1.95%); format: functional
A549 [3] = assay: Resistance index, ratio of IC50 for human A549/CDDP cells to IC50 for human A549 cells; format: functional
[4] = Half life in Sprague-Dawley rat liver microsomes in presence of NADPH regenerating system by HPLC method; format: ADME
Method in brief: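 Compound incubated with rat liver microsomes at 37 °C in buffer containing an NADPH regenerating system, sampled over time up to 3 h. Remaining parent compound was measured by HPLC and half-life derived.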

A549 [5] = assay: Induction of apoptosis in human A549 cells assessed as necrotic cells at 3 nM after 48 hrs by annexin V-FITC/propidium iodide staining-based flow cytometric method (reference value: 0.01%); format: functional
Method in brief: (§1)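 A549 cells exposed 24 h or 48 h at indicated concentrations, then trypsinized, harvested and stained with Annexin V-FITC and PI; flow cytometry quadrants scored as necrotic (upper left), late apoptotic (upper right), live (bottom left) and early apoptotic (bottom right). Five independent experiments, representative shown.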

A549 [6] = assay: Induction of apoptosis in human A549 cells assessed as viable cells at 10 nM after 48 hrs by annexin V-FITC/propidium iodide staining-based flow cytometric method (reference value: 98.1%); format: functional; settings: A549, 48 h, read-out: Activity; method in brief: as §1
A549 [7] = assay: Induction of apoptosis in human A549 cells assessed as necrotic cells at 1 nM after 48 hrs by annexin V-FITC/propidium iodide staining-based flow cytometric method (reference value: 0.01%); format: functional
A549 [8] = assay: Induction of apoptosis in human A549 cells assessed as early apoptotic cells at 10 nM after 48 hrs by annexin V-FITC/propidium iodide staining-based flow cytometric method (reference value: 1.95%); format: functional

- half-life [4]: 2.62 h
Structure (SMILES): COc1ccc2c(/C=C(\C)C(=O)c3cc(OC)c(OC)c(OC)c3)c[nH]c2c1
- Ratio IC50 (HCT-8): 0.42
- Activity (A549 [1]): 1.78%
- Activity (A549 [2]): 18.9%
- Ratio IC50 (A549 [3]): 1.33
- Activity (A549 [5]): 2.69%
- viability at 0.01 µM (A549 [6]): 15.6%
- Activity (A549 [7]): 1.52%
- Activity (A549 [8]): 8.41%
